From ChEMBL document CHEMBL2331396, “Exploration of 1-(3-chloro-4-(4-oxo-4H-chromen-2-yl)phenyl)-3-phenylurea derivatives as selective dual inhibitors of Raf1 and JNK1 kinases for anti-tumor treatment” (Bioorg Med Chem, 2013)

Experiments:
[1] = target: Mitogen-activated protein kinase 3 (Homo sapiens) (UniProt P27361); assay: Inhibition of ERK1 (unknown origin) at 50 uM
In short: (§1)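 Luminescent Kinase-Glo Plus assay. Enzyme, substrate, ATP and compound were mixed in pH 7.4 buffer containing 25 mM HEPES and 10 mM MgCl2, then incubated at 30 °C for 1 h. An equal volume of Kinase-Glo Plus reagent stopped the reaction before luminescence was read. Signal tracks remaining ATP and runs inversely to kinase activity; results are given as percent inhibition.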

[2] = target: Mitogen-activated protein kinase 8 (Homo sapiens) (UniProt P45983); assay: Inhibition of JNK1 (unknown origin) at 50 uM; in short: as §1
Mitogen-activated protein kinase 8 (Homo sapiens), sequence (P45983 whole entry): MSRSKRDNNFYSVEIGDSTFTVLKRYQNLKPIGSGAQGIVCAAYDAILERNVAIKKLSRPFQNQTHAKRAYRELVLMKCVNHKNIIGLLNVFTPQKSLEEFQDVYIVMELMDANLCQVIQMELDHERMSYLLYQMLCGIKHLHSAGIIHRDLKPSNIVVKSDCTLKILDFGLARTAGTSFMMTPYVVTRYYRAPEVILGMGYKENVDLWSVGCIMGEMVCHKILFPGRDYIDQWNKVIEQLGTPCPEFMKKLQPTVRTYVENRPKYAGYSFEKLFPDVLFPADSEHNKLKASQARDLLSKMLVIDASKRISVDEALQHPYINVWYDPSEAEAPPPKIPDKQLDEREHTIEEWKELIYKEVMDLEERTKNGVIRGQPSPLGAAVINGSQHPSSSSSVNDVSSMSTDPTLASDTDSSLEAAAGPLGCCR

[3] = Cytotoxicity against human HL7702 cells assessed as inhibition rate at 100 uM measured after 48 hrs by MTT assay; type: cell-based, L02; conditions: read-out: INH
In short: (§2)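 Normal liver cells were grown in DMEM with 10% FBS plus penicillin/streptomycin at 37 °C, 5% CO₂. They were seeded at 5 × 10⁵ cells/mL and incubated 24 h. Compounds from DMSO stock were added at final 50 or 100 µM (DMSO <1%), in triplicate, for 48 h. MTT was added for 4 h, formazan dissolved in DMSO, A495 read, and inhibition rate calculated.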

[4] = Cytotoxicity against human QSG7701 cells assessed as inhibition rate at 100 uM measured after 48 hrs by MTT assay; type: cell-based; conditions: read-out: INH; in short: as §2
[5] = Cytotoxicity against human HL7702 cells assessed as inhibition rate at 50 uM measured after 48 hrs by MTT assay; type: cell-based, L02; conditions: read-out: INH; in short: as §2
[6] = Cytotoxicity against human QSG7701 cells assessed as inhibition rate at 50 uM measured after 48 hrs by MTT assay; type: cell-based; conditions: read-out: INH; in short: as §2
[7] = test system: HCT-116; assay: Antiproliferative activity against human HCT116 cells assessed as growth inhibition measured after 48 hrs by MTT assay; type: functional, cell-based; conditions: HCT-116, 48 h
In short: (§3)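 Compounds dissolved in DMSO and diluted in medium to final 0.5–50 µM (final DMSO <1%). Cells were grown in DMEM with 10% FBS, penicillin and streptomycin at 37 °C, 5% CO₂. They were seeded at 5 × 10⁵ cells/mL, incubated 24 h, then treated in triplicate per concentration for 48 h. MTT was added for 4 h, formazan dissolved in DMSO, absorbance read at 495 nm, and IC50 derived.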

[8] = test system: A549; assay: Antiproliferative activity against human A549 cells assessed as growth inhibition measured after 48 hrs by MTT assay; type: functional, cell-based; conditions: A549, 48 h; in short: as §3
[9] = test system: HepG2; assay: Antiproliferative activity against human HepG2 cells assessed as growth inhibition measured after 48 hrs by MTT assay; type: functional, cell-based; conditions: HepG2, 48 h; in short: as §3
[10] = target: Mitogen-activated protein kinase 14 (Homo sapiens) (UniProt Q16539); assay: Inhibition of p38-alpha (unknown origin) at 50 uM
Mitogen-activated protein kinase 14 (Homo sapiens), sequence (Q16539 whole entry): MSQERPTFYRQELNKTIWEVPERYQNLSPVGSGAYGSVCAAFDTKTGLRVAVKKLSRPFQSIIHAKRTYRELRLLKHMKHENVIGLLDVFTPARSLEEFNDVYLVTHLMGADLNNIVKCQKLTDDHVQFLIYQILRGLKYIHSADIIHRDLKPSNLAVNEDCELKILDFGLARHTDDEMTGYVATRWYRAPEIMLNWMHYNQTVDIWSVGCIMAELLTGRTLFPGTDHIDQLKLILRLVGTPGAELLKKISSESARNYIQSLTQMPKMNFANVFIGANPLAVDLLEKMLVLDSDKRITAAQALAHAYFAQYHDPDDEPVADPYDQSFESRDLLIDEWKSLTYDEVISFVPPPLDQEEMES
In short: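 Kinase-Glo Plus luminescent assay. Enzyme, substrate, ATP and compound were mixed in 25 mM HEPES pH 7.4 with 10 mM MgCl₂ and incubated 1 h at 30 °C. The reaction was stopped with an equal volume of Kinase-Glo Plus reagent. Luminescence reflects remaining ATP, inversely related to kinase activity, and is reported as percent inhibition at a single concentration.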

Mitogen-activated protein kinase 3 (Homo sapiens), sequence (P27361 whole entry): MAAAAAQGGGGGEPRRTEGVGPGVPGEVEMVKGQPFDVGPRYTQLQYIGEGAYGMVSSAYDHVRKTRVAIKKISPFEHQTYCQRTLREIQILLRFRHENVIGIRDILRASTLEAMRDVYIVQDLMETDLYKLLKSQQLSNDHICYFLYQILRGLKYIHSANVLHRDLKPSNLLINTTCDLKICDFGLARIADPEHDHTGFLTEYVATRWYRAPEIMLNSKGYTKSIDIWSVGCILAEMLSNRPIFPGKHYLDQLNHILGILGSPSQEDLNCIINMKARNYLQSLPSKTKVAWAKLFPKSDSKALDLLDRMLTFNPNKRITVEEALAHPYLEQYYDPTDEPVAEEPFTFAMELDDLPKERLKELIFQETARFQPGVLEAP

Row | SMILES | inhibition [1] | inhibition [2] | cytotoxicity at 48 h, 100 µM [3] | cytotoxicity at 48 h, 100 µM [4] | cytotoxicity at 48 h, 50 µM [5] | cytotoxicity at 48 h, 50 µM [6] | IC50 [7] | IC50 [8] | IC50 [9] | inhibition [10]
1 | CN[C@@H]1C[C@H]2O[C@@](C)([C@@H]1OC)n1c3ccccc3c3c4c(c5c6ccccc6n2c5c31)C(=O)NC4 | 99.4% | 96% |  |  |  |  |  |  |  | 
2 | CCc1ccc2oc(-c3ccc(NC(=O)Cc4ccc(F)cc4)cc3Cl)cc(=O)c2c1 |  |  | 45.2% | 36.9% | 29.1% | 16.2% | > 50 µM | > 50 µM | > 50 µM | 
3 | CCc1ccc2oc(-c3ccc(NC(=O)Nc4cccc(Cl)c4)cc3Cl)cc(=O)c2c1 |  |  | 37.2% | 18% | 9.4% | 12.6% | 27.9 µM | > 50 µM | 30.7 µM | 
4 | COc1ccc2oc(-c3ccc(NC(=O)Nc4ccc(Cl)c(Cl)c4)cc3Cl)cc(=O)c2c1 |  |  | 77.9% | 42.5% | 66.4% | 13.2% | 8.6 µM | 15.6 µM | 9.9 µM | 
5 | Oc1ccc(-c2nc(-c3ccc(F)cc3)c(-c3ccncc3)[nH]2)cc1 |  |  |  |  |  |  |  |  |  | 106%
6 | O=C(Nc1cccc(Cl)c1)Nc1ccc(-c2cc(=O)c3cc(F)ccc3o2)c(Cl)c1 |  |  | 54.2% | 57.7% | 20.1% | 26.8% | 24.2 µM | > 50 µM | 31.7 µM | 
7 | O=C(Nc1cccc(Cl)c1)Nc1ccc(-c2cc(=O)c3ccccc3o2)c(Cl)c1 |  |  | 47.1% | 62.4% | 26.8% | 48.9% | 25.4 µM | 14 µM | 9.7 µM | 
